Laboratory results published in paper PMC5991896 (Biochimie Open, 2017).

Target: T1, fucolectin-related protein (FRP) (Streptococcus pneumoniae, UniProt A0A0H2US34)
T1 sequence (A0A0H2US34 1-1038): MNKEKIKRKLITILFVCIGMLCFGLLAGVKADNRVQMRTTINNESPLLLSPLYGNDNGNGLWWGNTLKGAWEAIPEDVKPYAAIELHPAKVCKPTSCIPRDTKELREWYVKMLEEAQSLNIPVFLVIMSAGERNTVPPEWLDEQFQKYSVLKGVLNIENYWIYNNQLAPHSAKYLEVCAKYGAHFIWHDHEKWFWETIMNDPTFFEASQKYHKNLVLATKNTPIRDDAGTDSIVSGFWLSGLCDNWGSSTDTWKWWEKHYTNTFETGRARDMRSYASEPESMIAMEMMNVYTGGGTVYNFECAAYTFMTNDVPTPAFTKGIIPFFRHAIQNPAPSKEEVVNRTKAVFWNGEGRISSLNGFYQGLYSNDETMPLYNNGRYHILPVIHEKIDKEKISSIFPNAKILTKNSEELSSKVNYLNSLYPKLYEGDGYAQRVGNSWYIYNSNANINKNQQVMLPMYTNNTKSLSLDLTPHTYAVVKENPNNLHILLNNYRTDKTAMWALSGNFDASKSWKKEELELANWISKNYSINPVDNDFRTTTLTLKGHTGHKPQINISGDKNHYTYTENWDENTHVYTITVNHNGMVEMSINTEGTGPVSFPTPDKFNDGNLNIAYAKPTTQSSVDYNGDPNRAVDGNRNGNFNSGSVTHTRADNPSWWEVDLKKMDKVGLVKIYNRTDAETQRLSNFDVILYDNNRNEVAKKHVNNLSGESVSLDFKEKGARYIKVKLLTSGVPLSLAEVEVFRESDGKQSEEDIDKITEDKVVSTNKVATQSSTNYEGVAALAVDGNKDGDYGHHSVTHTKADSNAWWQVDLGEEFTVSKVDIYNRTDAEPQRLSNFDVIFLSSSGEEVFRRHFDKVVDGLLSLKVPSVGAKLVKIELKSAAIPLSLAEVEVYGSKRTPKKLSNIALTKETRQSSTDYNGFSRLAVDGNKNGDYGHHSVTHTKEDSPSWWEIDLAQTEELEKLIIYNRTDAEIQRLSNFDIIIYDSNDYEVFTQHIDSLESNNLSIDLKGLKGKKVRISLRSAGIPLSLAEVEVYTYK
Assay: enzyme-linked lectinosorbent inhibition assay
Assay type: binding
Details: TBS-T pH 7.35, 20 °C; no metal needed; ratio from amounts giving 50% inhibition
Procedure, shortened: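 Recombinant SP2159 FRP expressed in E. coli and biotinylated. Wells coated at 4 °C with 10 μg human ovarian cyst phenol-insoluble glycoprotein bearing H Fucα1→2Gal and Fucα1→3/4GlcNAc glycotopes. Twofold serially diluted saccharide was mixed with an equal volume of fixed FRP for 1 h at 20 °C. TBS-T served as diluent and wash. The nmole/well giving 50% inhibition versus no inhibitor was read from the inhibition curve.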

Compound | Molar Relative Potency / LFuc as 1.0
C[C@@H]1O[C@H](Oc2ccc([N+](=O)[O-])cc2)[C@@H](O)[C@H](O)[C@@H]1O [compound 1, p-Nitrophenyl-β-LFuc] | 69.1 relative to LFuc = 1.0
C[C@@H]1O[C@@H](Oc2ccc([N+](=O)[O-])cc2)[C@@H](O)[C@H](O)[C@@H]1O [compound 2, p-Nitrophenyl-α-LFuc] | 34.5 relative to LFuc = 1.0
CO[C@H]1O[C@@H](C)[C@@H](O)[C@@H](O)[C@@H]1O [compound 3, Methyl-β-LFuc] | 21.9 relative to LFuc = 1.0
C[C@@H]1O[C@@H](O[C@H]2C(O)O[C@H](CO)[C@H](O)[C@@H]2O)[C@@H](O)[C@H](O)[C@@H]1O (stereo partly drawn) [compound 9, LFucα1→2Gal] | 0.7 relative to LFuc = 1.0
CC(=O)N[C@H]1[C@H](O[C@H]2[C@@H](O)[C@@H](CO)O[C@@H](O[C@H]3[C@H](O)[C@@H](O)C(O)O[C@@H]3CO)[C@@H]2O)O[C@H](CO)[C@@H](O[C@@H]2O[C@@H](C)[C@@H](O)[C@@H](O)[C@@H]2O)[C@@H]1O[C@@H]1O[C@H](CO)[C@H](O)[C@H](O)[C@H]1O[C@@H]1O[C@@H](C)[C@@H](O)[C@@H](O)[C@@H]1O (stereo partly drawn) [compound 7, LFucα1→2Galβ1→3[LFucα1→4]GlcNAcβ1→3Gal β1→4Glc] | 1.8 relative to LFuc = 1.0
C[C@@H]1O[C@@H](O[C@H]2[C@H](O[C@H]3[C@H](O[C@@H]4O[C@@H](C)[C@@H](O)[C@@H](O)[C@@H]4O)[C@@H](O)C(O)O[C@@H]3CO)O[C@H](CO)[C@H](O)[C@@H]2O)[C@@H](O)[C@H](O)[C@@H]1O (stereo partly drawn) [compound 4, LFucα1→2Galβ1→4[LFucα1→3]Glc] | 5.7 relative to LFuc = 1.0
OC[C@@H]1OC(O)[C@@H](O)[C@H](O)[C@@H]1O (stereo partly drawn) [compound 6, LGal] | 4.4 relative to LFuc = 1.0
OC1OC[C@@H](O)[C@@H](O)[C@@H]1O (stereo partly drawn) [compound 10, DAra] | 0.09 relative to LFuc = 1.0
CO[C@@H]1O[C@@H](C)[C@@H](O)[C@@H](O)[C@@H]1O [compound 5, Methyl-α-LFuc] | 4.4 relative to LFuc = 1.0
